Data taken from ChEMBL document CHEMBL1150419, “Structure-activity relationships of a peptide inhibitor of the human FcRn:human IgG interaction” (Bioorg Med Chem, 2008).
Square brackets hold non-standard residues; d marks the D form. Peptide text beside a SMILES is read from it. Dap = NC[C@H](N)C(=O)O

Target: IgG receptor FcRn large subunit p51 (Homo sapiens, UniProt P55899)
Assay: Inhibition of human IgG binding to soluble human FcRn by ELISA
Procedure, shortened: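 Biotinylated soluble human FcRn immobilized on neutravidin plates, incubated with hIgG (3 nM, constant) and peptide at varying concentrations for 2 h at 37 °C. After washing, bound hIgG detected with peroxidase-conjugated hIgG-specific Fab fragments.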

Sequence of IgG receptor FcRn large subunit p51 (P55899 whole entry): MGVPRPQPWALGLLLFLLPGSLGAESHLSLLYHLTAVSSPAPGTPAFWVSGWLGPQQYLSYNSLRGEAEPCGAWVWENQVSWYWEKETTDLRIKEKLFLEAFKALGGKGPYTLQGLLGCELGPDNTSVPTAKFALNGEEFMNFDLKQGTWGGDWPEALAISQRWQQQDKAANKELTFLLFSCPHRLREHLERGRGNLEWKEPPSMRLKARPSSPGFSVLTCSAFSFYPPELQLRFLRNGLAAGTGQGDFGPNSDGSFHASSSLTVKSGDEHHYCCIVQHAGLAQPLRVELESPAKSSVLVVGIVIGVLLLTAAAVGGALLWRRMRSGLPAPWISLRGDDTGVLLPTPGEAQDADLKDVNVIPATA

Structure (SMILES) | IC50
CC(C)C[C@@H](C(=O)N[C@@H](Cc1ccc(O)cc1)C(=O)N1CCC[C@H]1C(=O)N[C@@H](CS)C(N)=O)N(C)C(=O)CN(C)C(=O)CNC(=O)[C@H](Cc1ccccc1)NC(=O)[C@H](Cc1csc[n+]1C)NC(=O)CNC(=O)[C@@H](NC(=O)[C@@H](NC(=O)[C@H](Cc1ccccc1)NC(=O)[C@@H](N)CCCN=C(N)N)C(C)(C)S)[C@@H](C)O | 2.4 µM
CC(C)C[C@H](NC(=O)[C@H]1CCCN1C(=O)[C@H]1CCCN1C(=O)[C@H](Cc1ccccc1)NC(=O)[C@H](Cc1cnc[nH]1)NC(=O)CNC(=O)[C@@H](NC(=O)[C@@H](NC(=O)[C@H](Cc1ccccc1)NC(=O)[C@H](CCCNC(=N)N)NC(=O)[C@@H](N)CCC(N)=O)C(C)(C)S)[C@@H](C)O)C(=O)N[C@@H](Cc1ccc(O)cc1)C(=O)N1CCC[C@H]1C(=O)N[C@@H](CS)C(=O)N[C@@H](CC(N)=O)C(=O)NCC(=O)N1CCC[C@H]1C(=O)O | 21 µM
CC(C)C[C@H](NC(=O)c1cccc(CNC(=O)[C@H](Cc2ccccc2)NC(=O)[C@H](Cc2cnc[nH]2)NC(=O)CNC(=O)[C@@H](NC(=O)[C@@H](NC(=O)[C@H](Cc2ccccc2)NC(=O)[C@@H](N)CCCN=C(N)N)C(C)(C)S)[C@@H](C)O)c1)C(=O)N[C@@H](Cc1ccc(O)cc1)C(=O)N1CCC[C@H]1C(=O)N[C@@H](CS)C(=O)O | 57 µM
CC(C)C[C@H](NC(=O)CNC(=O)[C@H]1CCCN1C(=O)[C@H](Cc1ccccc1)NC(=O)[C@H](Cc1cnc[nH]1)NC(=O)CNC(=O)[C@@H](NC(=O)[C@@H](NC(=O)[C@H](Cc1ccccc1)NC(=O)[C@H](CCCN=C(N)N)NC(=O)[C@@H](N)CCC(N)=O)C(C)(C)S)[C@@H](C)O)C(=O)N[C@@H](Cc1ccc(O)cc1)C(=O)N1CCC[C@H]1C(=O)N[C@@H](CS)C(=O)N[C@@H](CC(N)=O)C(=O)NCC(=O)N1CCC[C@H]1C(=O)O | 5 µM
CC(C)C[C@H](NC(=O)[C@@H](C)NC(=O)CNC(=O)[C@H](Cc1ccccc1)NC(=O)[C@H](Cc1cnc[nH]1)NC(=O)CNC(=O)[C@@H](NC(=O)[C@H](CS)NC(=O)[C@H](Cc1ccccc1)NC(=O)[C@H](CCCN=C(N)N)NC(=O)[C@@H](N)CCC(N)=O)[C@@H](C)O)C(=O)N[C@@H](Cc1ccc(O)cc1)C(=O)N1CCC[C@H]1C(=O)N[C@@H](CS)C(=O)N[C@@H](CC(N)=O)C(=O)NCC(=O)N1CCC[C@H]1C(=O)O | 57 µM
CC(C)C[C@@H](C(=O)N[C@@H](Cc1ccc(O)cc1)C(=O)N1CCC[C@H]1C(=O)N[C@@H](C)C(=O)O)N(C)C(=O)CN(C)C(=O)CNC(=O)[C@H](Cc1ccccc1)NC(=O)[C@H](Cc1cnc[nH]1)NC(=O)CNC(=O)[C@@H](NC(=O)[C@@H](NC(=O)[C@H](Cc1ccccc1)NC(=O)[C@@H](N)CCCNC(=N)N)C(C)C)[C@@H](C)O | 37 µM
CC(C)C[C@H](NC(=O)[C@H]1CCCN1C(=O)[C@@H](C)NC(=O)[C@H](Cc1ccccc1)NC(=O)[C@H](Cc1cnc[nH]1)NC(=O)CNC(=O)[C@@H](NC(=O)[C@@H](NC(=O)[C@H](Cc1ccccc1)NC(=O)[C@H](CCCN=C(N)N)NC(=O)[C@@H](N)CCC(N)=O)C(C)(C)S)[C@@H](C)O)C(=O)N[C@@H](Cc1ccc(O)cc1)C(=O)N1CCC[C@H]1C(=O)N[C@@H](CS)C(=O)N[C@@H](CC(N)=O)C(=O)NCC(=O)N1CCC[C@H]1C(=O)O | 3.7 µM
CC(C)C[C@H](NC(=O)Cc1ccc(NC(=O)[C@H](Cc2ccccc2)NC(=O)[C@H](Cc2cnc[nH]2)NC(=O)CNC(=O)[C@@H](NC(=O)[C@@H](NC(=O)[C@H](Cc2ccccc2)NC(=O)[C@@H](N)CCCN=C(N)N)C(C)(C)S)[C@@H](C)O)cc1)C(=O)N[C@@H](Cc1ccc(O)cc1)C(=O)N1CCC[C@H]1C(=O)N[C@@H](CS)C(=O)O | > 125 µM
CC(C)C[C@H](NC(=O)[C@H]1CSC2C[C@@H](NC(=O)[C@H](Cc3ccccc3)NC(=O)[C@H](Cc3cnc[nH]3)NC(=O)CNC(=O)[C@@H](NC(=O)[C@H](NC(=O)[C@H](Cc3ccccc3)NC(=O)[C@@H](N)CCCNC(=N)N)C(C)(C)S)[C@@H](C)O)C(=O)N21)C(=O)N[C@@H](Cc1ccc(O)cc1)C(=O)N1CCC[C@H]1C(=O)N[C@@H](CS)C(=O)O (stereo partly specified) | 23 µM

Next, values leading:

IC50 | Structure (SMILES)
11.4 µM | CC(C)C[C@H](NC(=O)CNC(=O)CNC(=O)[C@H](Cc1ccccc1)NC(=O)[C@H](Cc1cnc[nH]1)NC(=O)CNC(=O)[C@@H](NC(=O)[C@H](NC(=O)[C@@H](Cc1ccccc1)NC(=O)[C@H](CCCN=C(N)N)NC(=O)[C@@H](N)CCC(N)=O)C(C)(C)S)[C@@H](C)O)C(=O)N[C@@H](Cc1ccc(O)cc1)C(=O)N1CCC[C@H]1C(=O)N[C@H](CS)C(=O)N[C@@H](CC(N)=O)C(=O)NCC(=O)N1CCC[C@H]1C(=O)O
60 µM | CC(C)C[C@H](NC(=O)CNC(=O)CNC(=O)[C@H](Cc1ccccc1)NC(=O)[C@H](Cc1cnc[nH]1)NC(=O)CNC(=O)[C@@H](NC(=O)[C@H](CCCCN)NC(=O)[C@H](Cc1ccccc1)NC(=O)[C@H](CCCNC(=N)N)NC(=O)[C@@H](N)CCC(N)=O)[C@@H](C)O)C(=O)N[C@@H](Cc1ccc(O)cc1)C(=O)N1CCC[C@H]1C(=O)N[C@@H](CC(=O)O)C(=O)N[C@@H](CC(N)=O)C(=O)NCC(=O)N1CCC[C@H]1C(=O)O
4.3 µM | CC(C)C[C@H](NC(=O)[C@@H](C)NC(=O)[C@@H](Cc1ccccc1)NC(=O)[C@H](Cc1ccccc1)NC(=O)[C@H](Cc1cnc[nH]1)NC(=O)CNC(=O)[C@@H](NC(=O)[C@@H](NC(=O)[C@H](Cc1ccccc1)NC(=O)[C@H](CCCNC(=N)N)NC(=O)[C@@H](N)CCC(N)=O)C(C)(C)S)[C@@H](C)O)C(=O)N[C@@H](Cc1ccc(O)cc1)C(=O)N1CCC[C@H]1C(=O)N[C@@H](CS)C(=O)N[C@@H](CC(N)=O)C(=O)NCC(=O)N1CCC[C@H]1C(=O)O
120 µM | CC(C)C[C@H](NC(=O)CNC(=O)CNC(=O)[C@H](Cc1ccccc1)NC(=O)[C@H](Cc1cnc[nH]1)NC(=O)CNC(=O)[C@@H](NC(=O)[C@H](CCCN)NC(=O)[C@H](Cc1ccccc1)NC(=O)[C@H](CCCNC(=N)N)NC(=O)[C@@H](N)CCC(N)=O)[C@@H](C)O)C(=O)N[C@@H](Cc1ccc(O)cc1)C(=O)N1CCC[C@H]1C(=O)N[C@@H](CC(=O)O)C(=O)N[C@@H](CC(N)=O)C(=O)NCC(=O)N1CCC[C@H]1C(=O)O
120 µM | CC(C)C[C@H](NC(=O)CNC(=O)CNC(=O)[C@H](Cc1ccccc1)NC(=O)[C@H](Cc1cnc[nH]1)NC(=O)CNC(=O)[C@@H](NC(=O)[C@H](CN)NC(=O)[C@H](Cc1ccccc1)NC(=O)[C@H](CCCNC(=N)N)NC(=O)[C@@H](N)CCC(N)=O)[C@@H](C)O)C(=O)N[C@@H](Cc1ccc(O)cc1)C(=O)N1CCC[C@H]1C(=O)N[C@@H](CC(=O)O)C(=O)N[C@@H](CC(N)=O)C(=O)NCC(=O)N1CCC[C@H]1C(=O)O
18 µM | CC[C@H](C)[C@@H](NC(=O)CNC(=O)[C@H](Cc1ccccc1)NC(=O)[C@H](Cc1cnc[nH]1)NC(=O)CNC(=O)[C@@H](NC(=O)[C@@H](NC(=O)[C@H](Cc1ccccc1)NC(=O)[C@H](CCCNC(=N)N)NC(=O)[C@@H](N)CCC(N)=O)C(C)(C)S)[C@@H](C)O)C(=O)N[C@@H](CC(C)C)C(=O)N[C@@H](Cc1ccc(O)cc1)C(=O)N1CCC[C@H]1C(=O)N[C@@H](CS)C(=O)N[C@@H](CC(N)=O)C(=O)NCC(=O)N1CCC[C@H]1C(=O)O
30 µM | CC(C)C[C@H](NC(=O)CNC(=O)CNC(=O)[C@H](Cc1ccccc1)NC(=O)[C@H](Cc1cnc[nH]1)NC(=O)CNC(=O)[C@@H](NC(=O)[C@H](CCCN)NC(=O)[C@H](Cc1ccccc1)NC(=O)[C@H](CCCNC(=N)N)NC(=O)[C@@H](N)CCC(N)=O)[C@@H](C)O)C(=O)N[C@@H](Cc1ccc(O)cc1)C(=O)N1CCC[C@H]1C(=O)N[C@@H](CCC(=O)O)C(=O)N[C@@H](CC(N)=O)C(=O)NCC(=O)N1CCC[C@H]1C(=O)O
2 µM | CC(C)C[C@H](NC(=O)CNC(=O)CNC(=O)[C@H](Cc1ccccc1)NC(=O)[C@H](Cc1cnc[nH]1)NC(=O)CNC(=O)[C@@H](NC(=O)[C@@H](NC(=O)[C@H](Cc1ccccc1)NC(=O)[C@H](CCCNC(=N)N)NC(=O)[C@@H](N)CCC(N)=O)C(C)(C)S)[C@@H](C)O)C(=O)N[C@@H](Cc1ccc(O)cc1)C(=O)N1CCC[C@H]1C(=O)N[C@@H](CCS)C(=O)N[C@@H](CC(N)=O)C(=O)NCC(=O)N1CCC[C@H]1C(=O)O
4.1 µM | CC(C)C[C@H](NC(=O)CNC(=O)[C@@H](CCCN=C(N)N)NC(=O)[C@H](Cc1ccccc1)NC(=O)[C@H](Cc1cnc[nH]1)NC(=O)CNC(=O)[C@@H](NC(=O)[C@@H](NC(=O)[C@H](Cc1ccccc1)NC(=O)[C@H](CCCN=C(N)N)NC(=O)[C@@H](N)CCC(N)=O)C(C)(C)S)[C@@H](C)O)C(=O)N[C@@H](Cc1ccc(O)cc1)C(=O)N1CCC[C@H]1C(=O)N[C@@H](CS)C(=O)N[C@@H](CC(N)=O)C(=O)NCC(=O)N1CCC[C@H]1C(=O)O
> 125 µM | CC(C)C[C@H](NC(=O)CNC(=O)CNC(=O)[C@H](Cc1ccccc1)NC(=O)[C@H](Cc1cnc[nH]1)NC(=O)CNC(=O)[C@@H](NC(=O)[C@H](CN)NC(=O)[C@H](Cc1ccccc1)NC(=O)[C@H](CCCN=C(N)N)NC(=O)[C@@H](N)CCC(N)=O)[C@@H](C)O)C(=O)N[C@@H](Cc1ccc(O)cc1)C(=O)N1CCC[C@H]1C(=O)N[C@@H](CCC(=O)O)C(=O)N[C@@H](CC(N)=O)C(=O)NCC(=O)N1CCC[C@H]1C(=O)O (H-QRF[Dap]TGHFGGLYPENGP-OH)
3.6 µM | CC(C)C[C@H](NC(=O)CNC(=O)[C@@H](Cc1cnc[nH]1)NC(=O)[C@H](Cc1ccccc1)NC(=O)[C@H](Cc1cnc[nH]1)NC(=O)CNC(=O)[C@@H](NC(=O)[C@@H](NC(=O)[C@H](Cc1ccccc1)NC(=O)[C@H](CCCNC(=N)N)NC(=O)[C@@H](N)CCC(N)=O)C(C)(C)S)[C@@H](C)O)C(=O)N[C@@H](Cc1ccc(O)cc1)C(=O)N1CCC[C@H]1C(=O)N[C@@H](CS)C(=O)N[C@@H](CC(N)=O)C(=O)NCC(=O)N1CCC[C@H]1C(=O)O
90 µM | CC(C)C[C@H](NC(=O)CNC(=O)CNC(=O)[C@H](Cc1ccccn1)NC(=O)[C@H](Cc1cnc[nH]1)NC(=O)CNC(=O)[C@@H](NC(=O)[C@@H](NC(=O)[C@H](Cc1ccccc1)NC(=O)[C@H](CCCNC(=N)N)NC(=O)[C@@H](N)CCC(N)=O)C(C)(C)S)[C@@H](C)O)C(=O)N[C@@H](Cc1ccc(O)cc1)C(=O)N1CCC[C@H]1C(=O)N[C@@H](CS)C(=O)N[C@@H](CC(N)=O)C(=O)NCC(=O)N1CCC[C@H]1C(=O)O
